# Reference: ChEMBL document CHEMBL4196081, “Synthesis and antimycobacterial activity of 1-(β-d-Ribofuranosyl)-4-coumarinyloxymethyl- / -coumarinyl-1,2,3-triazole” (Eur J Med Chem, 2018)
# Calls of active or inactive are those of the source. No cut-off for these calls is given here.
# Assays:
# [1] = tested on: Mycobacterium tuberculosis; assay: Antimycobacterial activity against MDR Mycobacterium tuberculosis isolate 591 after 15 days by MABA; assay type: functional; settings: isolate 591, 360 h
# How it was run: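 MABA in 7H9 medium on MDR clinical isolate 591: filtered single-cell suspension, 1 × 10^6 cells per well with drug dilutions, aerobic 37 °C; 0.02 % resazurin added on day 15, overnight 37 °C. MIC = lowest concentration preventing blue-to-pink change. Triplicate; medium+inoculum and medium-only controls.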
# [2] = tested on: Mycobacterium tuberculosis; assay: Ratio of MBC to MIC for Mycobacterium tuberculosis H37Rv; assay type: functional
# [3] = tested on: Mycobacterium tuberculosis; assay: Bactericidal activity against Mycobacterium tuberculosis H37Rv after 4 weeks by MABA; assay type: functional; settings: 672 h
# [4] = tested on: Mycobacterium tuberculosis; assay: Antimycobacterial activity against Mycobacterium tuberculosis H37Rv after 10 days by MABA; assay type: functional; settings: 240 h
# How it was run: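 MABA in 7H9 medium: log-phase culture passed through 8 µm filter, density set by OD600 and McFarland standards, 1 × 10^6 cells per well with drug dilutions; aerobic incubation 37 °C 10 days, then 0.02 % resazurin, overnight 37 °C. MIC = lowest concentration preventing blue-to-pink change. Triplicate; medium+inoculum and medium-only controls.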
# [5] = target: DNA gyrase subunit B (Escherichia coli) (UniProt P0AES6); assay: Inhibition of Escherichia coli DNA gyrase-B at 0.66 to 100 uM using relaxed pUC19 DNA as substrate after 1 hr by bromophenol blue dye based agarose gel electrophoresis method
# How it was run: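 E. coli DNA gyrase, 1 unit, with 0.3 µg relaxed pUC19 plasmid in 1X gyrase assay buffer. Compound added as 0.2 µL from 100 µM stock; ciprofloxacin positive control, DMSO solvent control. Incubated 37 °C for 1 h, stopped with 50% glycerol/0.25% bromophenol blue. Run on 1% agarose in 0.5X TBE pH 8.3, 16 h at 30 mA, ethidium bromide stained, UV visualised for supercoiling.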
# [6] = Cytotoxicity against human THP1 cells assessed as cell viability at 18.72 ug/ml after 48 hrs by MTT assay relative to control; assay type: cell-based; settings: THP-1 cells, read-out: Activity
# How it was run: (§1)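 THP-1 cells (human monocytic line) seeded at 10^4 per well and adhered with phorbol myristate acetate (20 ng/mL). Then given fresh RPMI with 10% foetal calf serum and 2 mM L-glutamine, plus compound by serial double dilution (4.68–150 µg/mL), with DMSO and no-DMSO controls. Incubated 24 or 48 h at 37 °C, 5% CO2. MTT added for 4 h, formazan dissolved in DMSO, A540 read, percentage survival calculated.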
# [7] = Selectivity index, ratio of IC50 for cytotoxicity against human THP1 cells to MIC for Mycobacterium tuberculosis H37Rv; assay type: toxicity, cell-based; settings: THP-1 cells, read-out: Selectivity Index
# How it was run: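 THP-1 cells, 10^4/well, adhered with PMA 20 ng/mL, in RPMI with 10 % FCS and 2 mM L-glutamine; exposed to 4.68–150 µg/mL for 24 and 48 h at 37 °C, 5 % CO2; MTT 4 h, formazan in DMSO, A540. Index = THP-1 IC50 divided by H37Rv MABA MIC.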
# [8] = Cytotoxicity against human THP1 cells assessed as cell viability at 150 ug/ml after 24 hrs by MTT assay relative to control; assay type: cell-based; settings: THP-1 cells, read-out: Activity; how it was run: as §1
# [9] = Cytotoxicity against human THP1 cells assessed as cell viability at 9.36 ug/ml after 24 hrs by MTT assay relative to control; assay type: cell-based; settings: THP-1 cells, read-out: Activity; how it was run: as §1
# [10] = Cytotoxicity against human THP1 cells assessed as cell viability at 4.68 ug/ml after 48 hrs by MTT assay relative to control; assay type: cell-based; settings: THP-1 cells, read-out: Activity; how it was run: as §1
# THP-1 = assay: Cytotoxicity against human THP1 cells assessed as growth inhibition after 24 to 48 hrs by MTT assay; assay type: cell-based; how it was run: as §1
# [11] = Cytotoxicity against human THP1 cells assessed as cell viability at 75 ug/ml after 48 hrs by MTT assay relative to control; assay type: cell-based; settings: THP-1 cells, read-out: Activity; how it was run: as §1
# [12] = Cytotoxicity against human THP1 cells assessed as cell viability at 9.36 ug/ml after 48 hrs by MTT assay relative to control; assay type: cell-based; settings: THP-1 cells, read-out: Activity; how it was run: as §1
# [13] = Cytotoxicity against human THP1 cells assessed as cell viability at 37.48 ug/ml after 48 hrs by MTT assay relative to control; assay type: cell-based; settings: THP-1 cells, read-out: Activity; how it was run: as §1
# [14] = Cytotoxicity against human THP1 cells assessed as cell viability at 37.48 ug/ml after 24 hrs by MTT assay relative to control; assay type: cell-based; settings: THP-1 cells, read-out: Activity; how it was run: as §1
# [15] = Cytotoxicity against human THP1 cells assessed as cell viability at 75 ug/ml after 24 hrs by MTT assay relative to control; assay type: cell-based; settings: THP-1 cells, read-out: Activity; how it was run: as §1
# [16] = Cytotoxicity against human THP1 cells assessed as cell viability at 150 ug/ml after 48 hrs by MTT assay relative to control; assay type: cell-based; settings: THP-1 cells, read-out: Activity; how it was run: as §1
# [17] = Cytotoxicity against human THP1 cells assessed as cell viability at 18.72 ug/ml after 24 hrs by MTT assay relative to control; assay type: cell-based; settings: THP-1 cells, read-out: Activity; how it was run: as §1
# [18] = Cytotoxicity against human THP1 cells assessed as cell viability at 4.68 ug/ml after 24 hrs by MTT assay relative to control; assay type: cell-based; settings: THP-1 cells, read-out: Activity; how it was run: as §1
Structure (SMILES),MIC [1],Ratio [2],MBC [3],MIC [4],further results
O=C(OC[C@H]1O[C@@H](n2cc(-c3ccc4ccc(=O)oc4c3)nn2)[C@H](OC(=O)c2ccccc2)[C@@H]1OC(=O)c1ccccc1)c1ccccc1,30.4 µM,2,30.4 µM,15.2 µM,
CC[C@@H](CO)NCCN[C@@H](CC)CO [ETHAMBUTOL],73.4 µM,,,9.7 µM,
Cc1cc(=O)oc2cc(-c3cn([C@@H]4O[C@H](COC(=O)c5ccccc5)[C@@H](OC(=O)c5ccccc5)[C@H]4OC(=O)c4ccccc4)nn3)c(Cl)cc12,14.2 µM,1.8,25.5 µM,14.2 µM,
O=C(O)c1cn(C2CC2)c2cc(N3CCNCC3)c(F)cc2c1=O,,,,,inhibition [5]: Active
O=C(OC[C@H]1O[C@@H](n2cc(-c3ccc4c(-c5ccccc5)cc(=O)oc4c3)nn2)[C@H](OC(=O)c2ccccc2)[C@@H]1OC(=O)c1ccccc1)c1ccccc1,13.6 µM,2.25,24.5 µM,10.9 µM,
CO[C@H]1/C=C/O[C@@]2(C)Oc3c(C)c(O)c4c(O)c(c(/C=N/N5CCN(C)CC5)c(O)c4c3C2=O)NC(=O)/C(C)=C\C=C\[C@H](C)[C@H](O)[C@@H](C)[C@@H](O)[C@@H](C)[C@H](OC(C)=O)[C@@H]1C [RIFAMPIN],152 µM,,,0.02 µM,
Cc1cc(=O)oc2cc(OCc3cn([C@@H]4O[C@H](COC(=O)c5ccccc5)[C@@H](OC(=O)c5ccccc5)[C@H]4OC(=O)c4ccccc4)nn3)c(Cl)cc12,20.4 µM,2,27.2 µM,13.5 µM,
O=c1ccc2ccc(-c3cn([C@@H]4O[C@H](CO)[C@@H](O)[C@H]4O)nn3)cc2o1,28.9 µM,1.6,46.3 µM,28.9 µM,
O=C(OC[C@H]1O[C@@H](n2cc(COc3ccc4ccc(=O)oc4c3)nn2)[C@H](OC(=O)c2ccccc2)[C@@H]1OC(=O)c1ccccc1)c1ccccc1,14.5 µM,2.25,26.2 µM,11.6 µM,
Cc1cc(=O)oc2cc(-c3cn([C@@H]4O[C@H](CO)[C@@H](O)[C@H]4O)nn3)c(Cl)cc12,25.4 µM,,,30.5 µM,
[H]/N=C(/N)N[C@H]1[C@H](O)[C@@H](O)[C@H](O[C@@H]2O[C@@H](C)[C@](O)(C=O)[C@H]2O[C@@H]2O[C@@H](CO)[C@H](O)[C@@H](O)[C@@H]2NC)[C@@H](N/C(N)=N\[H])[C@@H]1O [STREPTOMYCIN],69 µM,,,0.43 µM,"viability at 48 h, 18.72 ug/ml [6]: 84%; selectivity ratio [7]: 600; viability at 24 h, 150 ug/ml [8]: 75%; viability at 24 h, 9.36 ug/ml [9]: 99%; viability at 48 h, 4.68 ug/ml [10]: 90%; IC50 (THP-1): > 258 µM; viability at 48 h, 75 ug/ml [11]: 69%; viability at 48 h, 9.36 ug/ml [12]: 86%; viability at 48 h, 37.48 ug/ml [13]: 77%; viability at 24 h, 37.48 ug/ml [14]: 89%; viability at 24 h, 75 ug/ml [15]: 80%; viability at 48 h, 150 ug/ml [16]: 55%; viability at 24 h, 18.72 ug/ml [17]: 98%; viability at 24 h, 4.68 ug/ml [18]: 100%"
Cc1cc(=O)oc2cc(OCc3cn([C@@H]4O[C@H](CO)[C@@H](O)[C@H]4O)nn3)c(Cl)cc12,18.9 µM,2,37.7 µM,18.9 µM,
Cc1cc(=O)oc2cc(OCc3cn([C@@H]4O[C@H](COC(=O)c5ccccc5)[C@@H](OC(=O)c5ccccc5)[C@H]4OC(=O)c4ccccc4)nn3)ccc12,11.4 µM,2,17.1 µM,8.5 µM,
O=c1cc(-c2ccccc2)c2ccc(-c3cn([C@@H]4O[C@H](CO)[C@@H](O)[C@H]4O)nn3)cc2o1,18.9 µM,2,28.5 µM,14.2 µM,"viability at 48 h, 18.72 ug/ml [6]: 83%; selectivity ratio [7]: 25; viability at 24 h, 150 ug/ml [8]: 65%; viability at 24 h, 9.36 ug/ml [9]: 94%; viability at 48 h, 4.68 ug/ml [10]: 96%; IC50 (THP-1): > 355 µM; viability at 48 h, 75 ug/ml [11]: 63%; viability at 48 h, 9.36 ug/ml [12]: 94%; viability at 48 h, 37.48 ug/ml [13]: 70%; viability at 24 h, 37.48 ug/ml [14]: 70%; viability at 24 h, 75 ug/ml [15]: 68%; viability at 48 h, 150 ug/ml [16]: 62%; viability at 24 h, 18.72 ug/ml [17]: 84%; viability at 24 h, 4.68 ug/ml [18]: 100%"
Cc1cc(=O)oc2cc(-c3cn([C@@H]4O[C@H](COC(=O)c5ccccc5)[C@@H](OC(=O)c5ccccc5)[C@H]4OC(=O)c4ccccc4)nn3)ccc12,29.8 µM,2.25,26.8 µM,11.9 µM,
O=c1ccc2ccc(OCc3cn([C@@H]4O[C@H](CO)[C@@H](O)[C@H]4O)nn3)cc2o1,15.9 µM,2.5,26.6 µM,10.6 µM,"viability at 48 h, 18.72 ug/ml [6]: 84%; selectivity ratio [7]: 37.7; viability at 24 h, 150 ug/ml [8]: 60%; viability at 24 h, 9.36 ug/ml [9]: 91%; viability at 48 h, 4.68 ug/ml [10]: 89%; IC50 (THP-1): > 400 µM; viability at 48 h, 75 ug/ml [11]: 59%; viability at 48 h, 9.36 ug/ml [12]: 86%; viability at 48 h, 37.48 ug/ml [13]: 63%; viability at 24 h, 37.48 ug/ml [14]: 86%; viability at 24 h, 75 ug/ml [15]: 68%; viability at 48 h, 150 ug/ml [16]: 55%; viability at 24 h, 18.72 ug/ml [17]: 89%; viability at 24 h, 4.68 ug/ml [18]: 100%"
